Measurements published in ChEMBL document CHEMBL6134766, “Design, synthesis, and evaluation of benzhydrylpiperazine-based novel dual COX-2/5-LOX inhibitors with anti-inflammatory and anti-cancer activity” (RSC Med Chem, 2025).
Activity calls are given as the source filed them. The rule behind the calls is not given here.

How the values were obtained:
[1] = Toxicity in wild-type Drosophila assessed as lethal dose administered orally via food to female and male flies and measured in F1 generation flies after 15 days; format: organism-based; conditions: both, in vivo, route po, time 15 day, read-out: LD50
Outline: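 Wild-type Oregon R+ flies (10 virgin females and males) were crossed on standard food containing 1, 10, 50, 100 or 200 μM compound and kept at 24 ± 1 °C. The F1 generation was followed for 15 days, scoring percent adult eclosion against an untreated control. LD50 was derived from the eclosion data, with Dunnett's test.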

Drosophila [2] = assay: Toxicity in wild-type Drosophila assessed as eclosion rate at 100 uM, po via food to female and male flies and measured in F1 generation flies after 15 days; format: organism-based; conditions: in vivo, 360 h, time 15 day
Outline: (§1)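 Ten virgin female and male Oregon R+ flies crossed on food containing compound (1, 10, 50, 100 or 200 μM), held at 24 ± 1 °C; F1 generation followed 15 days; percent eclosion versus untreated controls; Dunnett's multiple comparisons.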

Drosophila [3] = assay: Anti-cancer activity in Drosophila harboring UAS-Ras V12 mutant assessed as rescue of third instar larval lethality at 10 to 50 uM, po; format: functional, organism-based; conditions: dose 10-50 µM
Outline: (§2)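 UAS-RasV12 glial glioblastoma model (repo-GAL4/UAS-RasV12) in Drosophila, with Oregon R+ wild-type flies as control. Flies reared at 24 ± 1 °C on standard corn food containing compound at 10 or 50 μM. Percent of animals at each developmental stage (third instar larva, pupa) scored. Significance by Tukey's multiple comparisons test.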

Drosophila [4] = assay: Anti-cancer activity in Drosophila harboring UAS-Ras V12 mutant assessed as improvement in larval development to pupal transition at 10 to 50 uM, po; format: functional, organism-based; conditions: dose 10-50 µM; outline: as §2
Drosophila [5] = assay: Anti-cancer activity in Drosophila harboring UAS-Ras V12 mutant assessed as improvement in pupal development at 10 uM, po; format: functional, organism-based; outline: as §2
Drosophila [6] = assay: Anti-cancer activity in Drosophila harboring UAS-Ras V12 mutant assessed as improvement in third instar larval survivability at 10 to 50 uM, po; format: functional, organism-based; conditions: dose 10-50 µM; outline: as §2
Drosophila [7] = assay: Anti-cancer activity in Drosophila harboring UAS-Ras V12 mutant assessed as improvement in early pupal survivability at 10 to 50 uM, po; format: functional, organism-based; conditions: dose 10-50 µM; outline: as §2
Drosophila [8] = assay: Toxicity in wild-type Drosophila assessed as eclosion rate at 1 uM, po via food to female and male flies and measured in F1 generation flies after 15 days; format: organism-based; conditions: in vivo, 360 h, time 15 day; outline: as §1
Drosophila [9] = assay: Toxicity in wild-type Drosophila assessed as eclosion rate at 10 uM, po via food to female and male flies and measured in F1 generation flies after 15 days; format: organism-based; conditions: in vivo, 360 h, time 15 day; outline: as §1
[10] = Cmax in male Wistar rat at 10 mg/kg, po measured up to 24 hrs by HPLC analysis; format: ADME, organism-based; conditions: in vivo
Outline: (§3)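 Overnight-fasted male Wistar rats, 200–250 g, single 10 mg kg−1 p.o. in 0.3% sodium CMC; blood at 0, 0.5, 1, 2, 4, 8, 16, 24 h into heparin tubes; plasma MeOH-extracted, HPLC (MeOH:H2O 85:15, 254 nm) against calibration curve; extravascular non-compartmental analysis; mean ± SD (n = 3).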

[11] = Tmax in male Wistar rat at 10 mg/kg, po measured up to 24 hrs by HPLC analysis; format: ADME, organism-based; conditions: in vivo; outline: as §3
[12] = MRT in male Wistar rat at 10 mg/kg, po measured up to 24 hrs by HPLC analysis; format: ADME, organism-based; conditions: in vivo; outline: as §3
A549 = assay: Cytotoxicity against human A549 cells assessed as growth inhibition incubated for 48 hrs by SRB assay; conditions: A549, 48 h
MIA PaCa-2 = assay: Cytotoxicity against human MIA PaCa-2 cells assessed as growth inhibition incubated for 48 hrs by SRB assay; conditions: MIA PaCa-2, 48 h

Question: Which results are given for Clc1ccc(-c2nnc(CN3CCN(C(c4ccccc4)c4ccc(Cl)cc4)CC3)o2)cc1 (centres undefined)?
Answer: LC50 at 360 h [1]: 100 µM; Activity (Drosophila [2]): < 50%; Activity (Drosophila [3]): Active; Activity (Drosophila [4]): Active; Activity (Drosophila [5]): Active; Activity (Drosophila [6]): Active; Activity (Drosophila [7]): Active; Activity (Drosophila [8]): ~ 92%; Activity (Drosophila [9]): ~ 84%; Cmax [10]: 10300 ng/mL; Tmax [11]: 3 h; MRT [12]: 3.42 h; GI50 (A549): 0.731 µM; GI50 (MIA PaCa-2): 2.32 µM
